# GPR7 antag – human neuropeptides B/W receptor 1 antagonism; inhibition, % at 4.4 µM; actives 1.1% (n = 290,000); P48145; AID 1861; GPR7-expressing cells, fluorescence antagonist assay; in the data active = inhibition above about 16%, passing the limit was not always enough;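 also: cells stimulated with the agonist NPW; 0% = agonist with vehicle and 100% = vehicle without agonist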
# Target sequence (P48145 whole entry, looked up): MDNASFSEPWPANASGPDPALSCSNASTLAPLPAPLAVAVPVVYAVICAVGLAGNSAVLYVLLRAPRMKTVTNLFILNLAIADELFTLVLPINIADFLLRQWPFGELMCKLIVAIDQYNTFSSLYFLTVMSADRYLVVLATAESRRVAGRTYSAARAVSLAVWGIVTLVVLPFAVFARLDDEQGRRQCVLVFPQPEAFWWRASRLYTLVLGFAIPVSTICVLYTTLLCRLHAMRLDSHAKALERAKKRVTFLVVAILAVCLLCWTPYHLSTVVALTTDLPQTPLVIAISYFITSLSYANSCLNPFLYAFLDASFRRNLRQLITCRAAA
# GalR3 antag – blocks the human galanin receptor 3. inhibition, % at 3 µM. O60755. HEK293 GalR3-CNG cAMP membrane potential fluorescence; galR3 body fused to GalR1 C-terminus. actives 0.44% (n = 360,000);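 active = inhibition above the screen-wide average plus 3 SD, cut at about 13% in these data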;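 also: forskolin and galanin both at EC90 stimulate the cells; cAMP rise reported by CNG channel membrane potential dye signal; 0% = forskolin plus galanin with DMSO and 100% = forskolin alone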
# OX1R antag-1 – OX1R (human) antagonism; actives 1.8% (n = 330,000); O43613; inhibition, % at 6.6 µM; OX1R-expressing cells, FRET antagonist read-out; AID 485270; in the data active = inhibition mostly above about 38%, no sharp cut-off; inactive = mostly below about 40%;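 also: 0% = agonist challenge alone and 100% = reference antagonist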
# OX1R antag-2 – human HCRTR1 antagonism; CHO/OX1R cells, Fluo-8 calcium fluorescence, orexin A; inhibition, % at 5 µM; actives 0.43% (n = 330,000);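 active = inhibition above its plate's threshold, mean inhibition of all tested compounds on the plate plus 3 SD, cut at about 37% in these data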;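 also: 0% = orexin A challenge wells and 100% = SB-334867-A antagonist wells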
# CHO parental Ca – counter-screen for OX1R antagonists: effect in parental CHO cells. parental CHO-K1, ATP-induced calcium, Fluo-8 fluorescence. inhibition, % at 5.6 µM. actives 0.63% (n = 330,000);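 active = inhibition above that plate's mean sample inhibition plus 3 SD, cut at about 26% in these data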;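 also: 0% = ATP-challenged DMSO wells and 100% = DMSO wells without ATP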
#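 Material – parental CHO cells · Reagent – ATP stimulus · Compound – single nominal dose of 5.6 µM per compound · Detection – Fluo-8 fluorescence · Read-out basis – percent inhibition of calcium signal · Controls – ATP-challenged DMSO wells low, unchallenged DMSO wells high · Repeats – no replicates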
# GPR7 antag conf – confirmation of human GPR7 antagonists | shares compounds with GPR7 antag | GPR7-expressing cells, calcium fluorescence antagonist mode | inhibition, % at 4.4 µM | actives 52% (n = 2,400); in the data active = inhibition above about 24%;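 also: stimulated with the GPR7 agonist NPW; 0% = agonist plus vehicle and 100% = vehicle alone without agonist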
# MCHR1 antagonist – antagonizes human MCHR1, a GPR7 antagonist counter-screen; AID 2148; shares compounds with GPR7 antag; inhibition, % at 4.4 µM; actives 62% (n = 2,400); MCHR1-expressing cells, fluorescence antagonist assay; in the data active = inhibition above about 22%;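 also: 0% = vehicle with agonist and 100% = vehicle without agonist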
# * = called active by the depositor; . = no result shown; ! = repeats disagree. Rows were chosen to be rich in hits. Some 3.1% of all compounds tested hit in one or more screens of this group.
SMILES,GPR7 antag,GalR3 antag,OX1R antag-1,OX1R antag-2,CHO parental Ca,others
CCN(CC)c1ccc(/C=C2\C(=O)NC(=S)N(C)C2=O)o1,6,1,55*,-5,10,
CN1CC[C@@H]2CN[C@H](c3ccccc3Br)C[C@@H]21,.,-3,.,.,.,
Cn1c(=O)[nH]c2nncnc2c1=O,.,-2,70*,5,-2,
Cc1ccc(OC(=O)N(C)C[C@H]2OCc3cnnn3CCCC(=O)N([C@H](C)CO)C[C@H]2C)cc1,.,-6,.,.,.,
C=CCn1c(O)c(N=Nc2c(C)n(C)n(-c3ccccc3)c2=O)c(=O)[nH]c1=S,12,-3,58,-8,-6,
O=C1NC(=O)N(c2cccc(Cl)c2)C(=O)/C1=C\c1ccc(Sc2nc3ccccc3[nH]2)o1,-4,-2,9,62*,39*,
COc1ccc(N2C(=O)/C(=C/c3ccc(N(C)C)o3)C(=O)NC2=S)cc1,-10,-7,38*,0,10,
Clc1cc(Cl)cc(CN2Cc3cc(Br)ccc3-n3nncc3C2)c1,.,-8,.,.,.,
C[C@@H]1O[C@@H](O[C@@H]2C=C3CC[C@@H]4C(CC[C@]5(C)[C@@H](c6ccc(=O)oc6)CC[C@]45O)[C@@]3(C)CC2)[C@H](O)[C@H](O)[C@H]1O (stereo not given in full),.,33*,12,-13,-4,
O=C(NCCN1CCC2(CC1)C(=O)NCN2c1ccccc1)c1ccccc1C(F)(F)F,.,-8,.,.,.,
C[C@H]1CNCCN1c1ccc(N2CC[C@@H](O)C2)c(C#N)c1,.,-7,.,.,.,
Cc1cc(N2CCNC[C@@H]2C)ccc1N1CC[C@@H](O)C1,.,-7,.,.,.,
COC1CC(OC2CCC3(C)C(CCC4C3CCC3(C)C(C5=CC(=O)OC5)C(OC(C)=O)CC43O)C2)OC(C)C1OC1OC(COC2OC(CO)C(O)C(O)C2O)C(O)C(O)C1O (stereo not given),.,.,7,-6,-3,
CCOC(=O)C1(c2ccccc2)CCN(CCc2ccc(NC(=O)CCC(=O)O)cc2)CC1,.,-1,.,.,.,
O=C(NCCN1CCC2(CC1)C(=O)NCN2c1ccccc1)c1ccc(F)cc1F,.,-5,.,.,.,
C[N+](C)(C)CCOC(=O)CBr,.,-3,11,-9,4,
CC(=O)Nc1ccc([As](=O)(O)c2ccc([N+](=O)[O-])cc2)cc1,-15,-7,67*,-8,-7,
Cc1ccc(N2Cc3ccccc3-n3nncc3C2)cc1,.,-6,.,.,.,
Cc1nc2cc([N+](=O)[O-])ccc2c(=O)n1-c1ccc(Br)cc1,-20,-3,13,-7,-12,
COC(=O)c1ccc(N2CCN(C)CC2)c([N+](=O)[O-])c1,-3,-4,44*,-22,-17,
Nc1nonc1C(=O)N/N=C/c1ccc([N+](=O)[O-])o1,-7,-5,75*,-6,-2,
CCCCCCn1c(O)c(C=Nc2c(C)n(C)n(-c3ccccc3)c2=O)c(=O)[nH]c1=O,-20,-1,29,-23,-20,
CN(C)c1ccc(/C=C/C=C/c2sc3ccccc3[n+]2C)cc1,-8,6,25,-7,9,
CCCn1c(C)c(C(=O)c2cccc3ccccc23)c2ccccc21,.,-6,22,-29,16,
CCC1(OC(=O)CN)C(=O)OCc2c1cc1n(c2=O)Cc2cc3ccccc3nc2-1 (stereo not given),-5,.,56*,-8,-13,
SMILES,GPR7 antag,GalR3 antag,OX1R antag-1,OX1R antag-2,CHO parental Ca,others
O=C(NC1CCCCC1)N1Cc2ccc(Br)cc2-n2nncc2C1,.,-7,.,.,.,
O=C1NC(=O)N(c2ccc3c(c2)OCO3)C(=O)/C1=C/c1ccc(N2CCCCC2)o1,-6,-2,61*,-5,-2,
O=C(Nc1ccc(Cl)cc1)Nc1nccs1,30*,-1,44,-7,-7,GPR7 antag conf=28*;MCHR1 antagonist=42*
O=C(NCCN1CCC2(CC1)C(=O)NCN2c1ccccc1)c1ccc(Cl)c(Cl)c1,.,-8,.,.,.,
Cc1c(N=Nc2c(O)[nH]c(=S)[nH]c2=O)c(=O)n(-c2ccccc2)n1C,-3,-13,77*,2,-9,
CCOc1ccc(-n2c(O)c(N=Nc3c(C)n(C)n(-c4ccccc4)c3=O)c(=O)[nH]c2=O)cc1,-5,-4,39*,-2,6,
CC(NCc1ccc(Cl)c(Cl)c1)C(O)c1ccccc1 (stereo not given),-1,-6,7,-5,-18,

# Screens (PubChem BioAssay)
